Measured values as given in ChEMBL document CHEMBL4043308 (J Med Chem, 2018).
Calls of active or inactive are those of the source. The rule behind the calls is not given here.

Assays:
Autotaxin [1] = target: T1, Autotaxin (Mus musculus, UniProt Q9R1E6); assay: Inhibition of mouse ATX-beta using LPC 16:0 as substrate by Amplex Red PLD assay
Autotaxin [2] = target: T1, Autotaxin; assay: Inhibition of mouse ATX-beta using LPC 18:0 as substrate by Amplex Red PLD assay
Mus musculus [3] = assay: Antifibrotic activity in BLM-induced C57BL/6 mouse pulmonary fibrosis model assessed as decrease in total protein concentration in bronchoalveolar lavage fluid at 30 mg/kg, ip qd administered 15 days starting 1 day prior to BLM installation by Bradford protein assay relative to control; format: functional, organism-based
Method in brief: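 BALF total protein was measured after orotracheal bleomycin (0.01 U, day 0) and 30 mg/kg ip daily dosing from day −1 to 14. Lavage was done on day 15 with 3 × 1 mL saline, and the supernatant was stored at −80 °C. OD readings were converted to mg/mL using a BSA standard curve (0–2 mg/mL). Means ± SE, paired t test.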

Mus musculus [4] = assay: Antifibrotic activity in BLM-induced C57BL/6 mouse pulmonary fibrosis model assessed as decrease in ATX activity in bronchoalveolar lavage fluid at 30 mg/kg, ip qd administered 15 days starting 1 day prior to BLM installation by TOOS activity assay; format: functional, organism-based
Method in brief: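 Male and female C57BL/6 mice (8–10 weeks) got 0.01 U bleomycin in 50 μL saline orotracheally on day 0. Dosing was 30 mg/kg ip once daily from day −1 to 14 in PBS/5% Tween 80 (n = 10). Lungs were lavaged three times with 1 mL saline on day 15. BALF lysoPLD activity was measured by TOOS assay (nmol/min/mL). Means ± SE.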

Mus musculus [5] = assay: Antifibrotic activity in BLM-induced C57BL/6 mouse pulmonary fibrosis model assessed as decrease in fibrotic lesions at 30 mg/kg, ip qd administered 15 days starting 1 day prior to BLM installation by hematoxylin/eosin staining-based microscopic method; format: functional, organism-based
Method in brief: (§1)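 Bleomycin model: mice 8–10 weeks, 0.01 U orotracheal bleomycin on day 0, 30 mg/kg ip daily from day −1 to 14 (PBS/5% Tween 80 vehicle), killed day 15. Lungs were fixed in 10% neutral buffered formalin, paraffin-embedded, cut at 4 μm and H&E-stained. Sections were examined by light microscopy at ×100–×300.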

Mus musculus [6] = assay: Antifibrotic activity in BLM-induced C57BL/6 mouse pulmonary fibrosis model assessed as improvement in lung architecture at 30 mg/kg, ip qd administered 15 days starting 1 day prior to BLM installation by hematoxylin/eosin staining-based microscopic method; format: functional, organism-based; method in brief: as §1
[7] = Plasma concentration in BLM-induced C57BL/6 mouse pulmonary fibrosis model at 30 mg/kg, ip qd administered 15 days starting 1 day prior to BLM installation measured 1 hr post last dose by LC-MS/MS method; format: ADME, organism-based
Method in brief: (§2)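 Bleomycin-challenged C57BL/6 mice received 30 mg/kg ip daily from day −1 to 14. Blood was taken 1, 3 and 6 h after the last dose into EDTA (pH 8, final 50 mM). It was centrifuged at 2000g for 20 min at 4 °C, and plasma was stored at −80 °C. Plasma drug levels were quantified by LC–MS/MS (ng/mL).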

Mus musculus [8] = assay: Antifibrotic activity in BLM-induced C57BL/6 mouse pulmonary fibrosis model assessed as decrease in soluble collagen concentration in bronchoalveolar lavage fluid at 30 mg/kg, ip qd administered 15 days starting 1 day prior to BLM installation by Sirius Red assay; format: functional, organism-based
Method in brief: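 Day-15 BALF from bleomycin-challenged mice given ip drug at 30 mg/kg daily from day −1 to 14. BALF (100 μL) was diluted in 1 mL 0.5 M acetic acid, mixed with an equal volume of Sirius Red (120 μg/mL in 0.5 M acetic acid) and held 30 min at room temperature. After centrifugation, supernatant A540 was read against a rat-tail collagen I standard (0–500 μg/mL).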

Mus musculus [9] = assay: Antifibrotic activity in BLM-induced C57BL/6 mouse pulmonary fibrosis model assessed as decrease in contiguous fibrotic walls at 30 mg/kg, ip qd administered 15 days starting 1 day prior to BLM installation by hematoxylin/eosin staining-based microscopic method; format: functional, organism-based; method in brief: as §1
Mus musculus [10] = assay: Antifibrotic activity in BLM-induced C57BL/6 mouse pulmonary fibrosis model assessed as decrease in inflammatory cell influx in bronchoalveolar lavage fluid at 30 mg/kg, ip qd administered 15 days starting 1 day prior to BLM installation by trypan blue assay relative to control; format: functional; design: scale not given: the % may be the effect or the level left
Method in brief: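 Mice (C57BL/6, 8–10 weeks) had orotracheal bleomycin 0.01 U on day 0 and ip dosing at 30 mg/kg daily from day −1 to 14, n = 10. On day 15, lungs were lavaged 3 × 1 mL 0.9% NaCl. BALF was spun at 1200 rpm for 10 min, and pellet cells were counted with 0.4% trypan blue (×10^5 cells/mL). Means ± SE.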

Plasma = assay: Plasma concentration in BLM-induced C57BL/6 mouse pulmonary fibrosis model at 30 mg/kg, ip qd administered 15 days starting 1 day prior to BLM installation measured 3 to 6 hrs post last dose by LC-MS/MS method; format: ADME, organism-based; settings: in vivo; method in brief: as §2
Rattus norvegicus = species: Rattus norvegicus; assay: animal or person; settings: Lewis, po, 4 h, read-out: INH
Autotaxin [11] = target: T1, Autotaxin; assay: Inhibition of recombinant mouse ATX expressed in HEK293 cells using LPC 17:0 as substrate after 30 mins by LC-MS/MS method
Autotaxin [12] = target: T1, Autotaxin; assay: Inhibition of recombinant mouse ATX expressed in HEK293 cells using FS3 as substrate preincubated for 15 mins followed by substrate addition measured after 30 mins

Row | Structure (SMILES) | IC50 (Autotaxin [1]) [µM] | also measured
1 | CCCCCCCCCC(=O)Nc1ccc(CC(=O)NO)cc1 | > 5 | –
2 | O=C(Cc1ccc(NC(=O)CCCCC(=O)Nc2ccccc2)cc1)NO | – | IC50 (Autotaxin [2]): 200 nM
3 | COC(=O)[C@H](CCC(=O)NO)NC(=O)CCCCC(=O)Nc1ccc(F)cc1 | > 5 | –
4 | CCCC[C@@H](CCCC(=O)NO)NC(=O)CCCCC(=O)Nc1ccccc1 | – | Activity (Mus musculus [3]): Active; Activity (Mus musculus [4]): Active; Activity (Mus musculus [5]): Active; Activity (Mus musculus [6]): Active; concentration at 1 h [7]: 70 ng/mL; Activity (Mus musculus [8]): Active; Activity (Mus musculus [9]): Active; Activity (Mus musculus [10]): 50%; Cp (Plasma): 35 ng/mL
5 | O=C(CCCCC(=O)Nc1ccc(CC(=O)C(F)(F)C(F)(F)F)cc1)Nc1ccccc1 | 3 | IC50 (Autotaxin [2]): 500 nM
6 | COC(=O)[C@H](CCC(=O)NO)NC(=O)CCCCC(=O)Nc1ccc(OC)cc1 | 4.5 | –
7 | COC(=O)[C@H](CCC(=O)NO)NC(=O)CCCCC(=O)Nc1ccccc1 | 0.4 | –
8 | COC(=O)[C@H](CCC(=O)NO)NC(=O)CCCCNC(=O)c1ccccc1 | > 5 | –
9 | COC(=O)[C@H](CCCC(=O)NO)NC(=O)CCCCCCc1ccccc1 | > 5 | –
10 | O=C(CCCCC(=O)Nc1ccc(B(O)O)cc1)Nc1ccccc1 | 0.7 | IC50 (Autotaxin [2]): 4000 nM
11 | O=C(CCN1CCN(C(=O)OCc2cc(Cl)cc(Cl)c2)CC1)c1ccc2[nH]c(=O)oc2c1 | – | inhibition in vivo at 30 mg/kg (Rattus norvegicus): > 95%; IC50 (Autotaxin [11]): 1.7 nM; IC50 (Autotaxin [12]): 2.8 nM
12 | COC(=O)[C@H](CCCC(=O)NO)NC(=O)CCCCC(=O)Nc1ccccc1 | 0.05 | –
13 | CCOc1ccc(NC(=O)CCCCC(=O)N[C@@H](CCC(=O)NO)C(=O)OC)cc1 | > 5 | –
14 | O=C(Cc1ccc(NC(=O)CCCCc2ccc(-c3ccccc3)cc2)cc1)NO | > 5 | –
15 | CCCCCCCCc1ccc(C(=O)Nc2ccc(CC(=O)NO)cc2)cc1 | > 5 | –
16 | O=C(CC[C@H](NC(=O)CCCCC(=O)Nc1ccccc1)C(=O)NO)NO | > 5 | –
17 | O=C(Cc1ccc(NC(=O)CCCCNC(=O)c2ccc(F)cc2)cc1)NO | > 5 | –
18 | O=C(O)Cc1ccc(NC(=O)CCCCC(=O)Nc2ccccc2)cc1 | > 5 | –
